Assay [1] deals with T1, Neuronal acetylcholine receptor; alpha3/beta4 (Homo sapiens) (UniProt P30926+P32297). Briefly: Agonist activity at human alpha3beta4 nAChR expressed in Xenopus oocytes at 10 uM incubated for 8 secs followed by compound washout measured after 241 secs by two-electrode voltage clamp technique. It is filed as cell-based.
The target in assay [2] is T1, Neuronal acetylcholine receptor; alpha3/beta4 (Homo sapiens). The assay can be described thus: Antagonist activity at human alpha3beta4 nAChR expressed in Xenopus oocytes at 1 uM incubated for 8 secs followed by compound washout measured after 241 secs by two-electrode voltage clamp technique. It is filed as cell-based.
Assay [3] deals with T2, Neuronal acetylcholine receptor; alpha4/beta2 (Homo sapiens) (UniProt P17787+P43681). The assay can be described thus: Partial agonist activity at human alpha4beta2 nAChR expressed in Xenopus oocytes at 10 uM incubated for 8 secs followed by compound washout measured after 241 secs by two-electrode voltage clamp technique. It is filed as cell-based. On the technique in general: In two-electrode clamp one electrode senses voltage and the other passes current.

Assay [4] has as its target T3, Nicotinic acetylcholine receptor alpha1/beta1/epsilon/delta (Mus musculus) (UniProt P04756+P09690+P02716+P20782). Briefly: Agonist activity at mouse muscle alpha1beta1epsilondelta nAChR expressed in Xenopus oocytes at 10 uM incubated for 8 secs followed by compound washout measured after 241 secs by two-electrode voltage clamp technique. It is filed as cell-based.

For assay [5], the target named is T3, Nicotinic acetylcholine receptor alpha1/beta1/epsilon/delta (Mus musculus). The assay can be described thus: Antagonist activity at mouse muscle alpha1beta1epsilondelta nAChR expressed in Xenopus oocytes assessed as inhibition of acetylcholine-induced effect at 1 uM incubated for 8 secs followed by compound washout measured after 241 secs by two-electrode voltage clamp technique. It is filed as cell-based.

For assay [6], the target named is Neuronal acetylcholine receptor subunit alpha-7 (Homo sapiens) (UniProt P36544). The assay can be described thus: Antagonist activity at human alpha7 nAChR expressed in Xenopus oocytes assessed as inhibition of acetylcholine-induced effect at 1 uM incubated for 12 secs followed by compound washout measured after 181 secs by two-electrode voltage clamp technique. It counts as cell-based.

Assay [7] has as its target Neuronal acetylcholine receptor; alpha4/beta2 (Rattus norvegicus, UniProt P09483+P12390). The assay can be described thus: Displacement of [3H]epibatidine from Sprague-Dawley rat brain alpha4beta2 nAChR after 90 mins by liquid scintillation counting analysis. Summed up: (§1)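 Radioligand competition binding gave Ki values, reported as mean ± SEM from 2–10 independent experiments.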
(In a radioligand displacement assay an active substance lowers the binding of a labelled ligand.)

Assay [8] concerns the target Neuronal acetylcholine receptor subunit alpha-7 (Rattus norvegicus, UniProt Q05941). Briefly: Displacement of [3H]methyllycaconitine from Sprague-Dawley rat brain alpha7 nAChR after 120 mins by liquid scintillation counting analysis. It counts as tissue-based. Summed up:
as §1

In assay [9] the target is T1, Neuronal acetylcholine receptor; alpha3/beta4 (Homo sapiens). The assay can be described thus: Agonist activity at human alpha3beta4 nAChR expressed in Xenopus oocytes at 1 uM incubated for 8 secs followed by compound washout measured after 241 secs by two-electrode voltage clamp technique. It counts as cell-based.
For assay [10], the target named is Neuronal acetylcholine receptor subunit alpha-7 (Homo sapiens) (UniProt P36544). Briefly: Agonist activity at human alpha7 nAChR expressed in Xenopus oocytes at 1 uM incubated for 12 secs followed by compound washout measured after 181 secs by two-electrode voltage clamp technique. It is filed as cell-based.
Assay [11] in a line: Displacement of [3H]epibatidine from calf adrenal alpha3beta4 nAChR after 90 mins by liquid scintillation counting analysis. The arrangement: species or system Bos taurus.
Assay [12] addresses T2, Neuronal acetylcholine receptor; alpha4/beta2 (Homo sapiens). The assay can be described thus: Partial agonist activity at human alpha4beta2 nAChR expressed in Xenopus oocytes at 1 uM incubated for 8 secs followed by compound washout measured after 241 secs by two-electrode voltage clamp technique. It counts as cell-based.
The nature of assay [13]: Displacement of [3H]epibatidine from Torpedo californica electroplax (alpha1)2beta1gammadelta nAChR after 90 mins by liquid scintillation counting analysis. The arrangement: species or system Tetronarce californica.
Assay [14] addresses T3, Nicotinic acetylcholine receptor alpha1/beta1/epsilon/delta (Mus musculus). The assay can be described thus: Agonist activity at mouse muscle alpha1beta1epsilondelta nAChR expressed in Xenopus oocytes at 1 uM incubated for 8 secs followed by compound washout measured after 241 secs by two-electrode voltage clamp technique. It is filed as cell-based.

The structures appear in SMILES notation. Active and inactive are the calls of the source. The calls are words filed in the database; no cut-off is given here. Bounds are passed on as bounds.

Sequence of Neuronal acetylcholine receptor subunit alpha-7 (Homo sapiens) (P36544 whole entry): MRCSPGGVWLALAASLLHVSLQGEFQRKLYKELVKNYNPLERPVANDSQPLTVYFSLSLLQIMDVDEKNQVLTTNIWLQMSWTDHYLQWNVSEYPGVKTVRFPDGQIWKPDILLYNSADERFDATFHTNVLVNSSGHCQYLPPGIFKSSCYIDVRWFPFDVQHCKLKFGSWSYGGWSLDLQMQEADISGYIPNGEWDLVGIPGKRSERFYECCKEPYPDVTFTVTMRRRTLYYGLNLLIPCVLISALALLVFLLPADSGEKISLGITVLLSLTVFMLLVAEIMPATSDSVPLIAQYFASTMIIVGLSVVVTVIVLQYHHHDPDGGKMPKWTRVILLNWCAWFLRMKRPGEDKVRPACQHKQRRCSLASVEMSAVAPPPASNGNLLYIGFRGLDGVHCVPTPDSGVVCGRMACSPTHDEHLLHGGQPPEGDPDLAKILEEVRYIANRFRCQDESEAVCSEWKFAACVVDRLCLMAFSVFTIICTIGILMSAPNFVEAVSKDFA
Sequence of Neuronal acetylcholine receptor; alpha4/beta2 (P09483 whole entry): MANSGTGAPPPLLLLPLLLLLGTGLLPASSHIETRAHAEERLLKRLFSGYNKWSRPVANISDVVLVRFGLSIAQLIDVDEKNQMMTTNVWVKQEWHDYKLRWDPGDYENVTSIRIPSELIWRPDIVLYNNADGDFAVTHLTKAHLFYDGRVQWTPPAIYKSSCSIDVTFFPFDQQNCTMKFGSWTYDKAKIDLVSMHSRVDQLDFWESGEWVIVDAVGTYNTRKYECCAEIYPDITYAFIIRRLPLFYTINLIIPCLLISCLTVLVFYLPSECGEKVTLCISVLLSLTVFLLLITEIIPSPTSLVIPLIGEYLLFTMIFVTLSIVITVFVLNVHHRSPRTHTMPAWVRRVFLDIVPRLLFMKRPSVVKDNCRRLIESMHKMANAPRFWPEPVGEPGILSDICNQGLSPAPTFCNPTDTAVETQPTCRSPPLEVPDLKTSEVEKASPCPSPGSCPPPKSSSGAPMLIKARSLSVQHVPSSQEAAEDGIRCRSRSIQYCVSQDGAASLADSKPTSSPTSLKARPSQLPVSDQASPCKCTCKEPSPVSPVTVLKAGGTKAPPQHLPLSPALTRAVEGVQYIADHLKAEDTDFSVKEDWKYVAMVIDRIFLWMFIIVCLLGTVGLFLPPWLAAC
Sequence of Neuronal acetylcholine receptor; alpha4/beta2 (P12390 whole entry): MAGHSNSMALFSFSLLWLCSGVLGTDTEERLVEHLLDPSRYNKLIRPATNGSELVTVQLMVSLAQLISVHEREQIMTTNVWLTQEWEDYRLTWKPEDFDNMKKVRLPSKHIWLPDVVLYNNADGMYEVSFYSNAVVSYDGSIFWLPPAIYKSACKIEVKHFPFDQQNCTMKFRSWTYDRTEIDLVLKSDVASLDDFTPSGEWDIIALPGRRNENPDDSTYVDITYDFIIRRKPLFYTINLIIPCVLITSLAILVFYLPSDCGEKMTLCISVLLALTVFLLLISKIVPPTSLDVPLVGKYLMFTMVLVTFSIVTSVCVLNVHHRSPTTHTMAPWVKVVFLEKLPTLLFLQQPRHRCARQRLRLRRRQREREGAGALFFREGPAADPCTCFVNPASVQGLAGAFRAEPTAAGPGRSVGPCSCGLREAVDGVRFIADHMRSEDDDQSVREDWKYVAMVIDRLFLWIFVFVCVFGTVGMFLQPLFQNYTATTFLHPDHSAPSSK
Sequence of Neuronal acetylcholine receptor subunit alpha-7 (Q05941 whole entry): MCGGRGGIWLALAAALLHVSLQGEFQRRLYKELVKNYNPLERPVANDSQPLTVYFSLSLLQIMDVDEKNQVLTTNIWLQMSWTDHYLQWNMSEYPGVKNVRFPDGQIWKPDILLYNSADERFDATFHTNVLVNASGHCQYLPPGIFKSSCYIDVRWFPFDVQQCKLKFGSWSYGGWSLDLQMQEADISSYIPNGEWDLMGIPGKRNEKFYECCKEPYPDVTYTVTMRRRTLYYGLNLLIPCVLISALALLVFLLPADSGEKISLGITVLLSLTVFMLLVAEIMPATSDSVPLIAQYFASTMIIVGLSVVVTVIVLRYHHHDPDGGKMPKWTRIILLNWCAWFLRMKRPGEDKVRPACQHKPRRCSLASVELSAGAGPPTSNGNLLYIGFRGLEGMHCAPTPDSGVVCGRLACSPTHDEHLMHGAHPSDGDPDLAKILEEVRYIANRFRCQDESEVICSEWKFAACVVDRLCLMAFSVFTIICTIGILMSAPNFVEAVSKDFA

Take `O=C(/C=C/c1cccc(Cl)c1)N1C[C@@H]2CNC[C@@H](C2)C1`: the result in [1], in assay [2] and in [4] was inactive. Moreover, the result in assay [3] was Active. Moreover, the inhibition entry in assay [5] and in assay [6] was “inactive” in each case. Further, the values for the inhibitory constant (Ki) in assay [7] and in assay [8] were 23.7 nM and more than 10000 nM, respectively.

Take `O=C(/C=C/c1ccc2c(c1)OCO2)N1C[C@@H]2CNC[C@@H](C2)C1`: the outcome in assay [1], in assay [9], in assay [2], in assay [4], in assay [10] and in assay [14] was inactive. In addition, the result in [3] and in [12] was Active. Further, the inhibition entry in assay [5] and in [6] was “inactive” in each case. In addition, the inhibitory constant (Ki) in assay [11] is more than 1000 nM; in [13], more than 5000 nM; in assay [7] it was 36.9 nM; in assay [8], more than 1000 nM.

For the compound `O=C(Cc1ccc2c(c1)OCO2)N1C[C@@H]2CNC[C@@H](C2)C1`, the result in assay [1], in assay [9], in assay [2], in assay [4], in [10] and in assay [14] was inactive. Moreover, the outcome in assay [3] and in assay [12] was Active. Moreover, the inhibition result in assay [5] and in assay [6] was “inactive” throughout. The inhibitory constant (Ki) in [11] was more than 1000 nM; in assay [13], more than 5000 nM; in assay [7], 13.2 nM; in assay [8], more than 1000 nM.

In the case of `O=C(/C=C/c1ccsc1)N1C[C@@H]2CNC[C@@H](C2)C1`, the result in assay [1], in [2] and in assay [4] was inactive. For the same compound, the outcome in [3] was Active. Besides, the inhibition entry in assay [5] and in assay [6] was “inactive” in each case. For the same compound, the Ki in [7] was 57.1 nM; in assay [8] it was more than 10000 nM.

Take `O=C(/C=C/c1cccnc1)N1C[C@@H]2CNC[C@@H](C2)C1`: the result in assay [1], in assay [9], in assay [2], in assay [4], in [10] and in [14] was inactive. Besides, the outcome in assay [3] and in [12] was Active. For the same compound, the inhibition result in assay [5] and in assay [6] was “inactive” throughout. Besides, the inhibition constant Ki is more than 1000 nM in [11], more than 5000 nM in assay [13], 32.6 nM in [7] and more than 1000 nM in [8].

As to `Cc1cc(CC(=O)N2C[C@@H]3CNC[C@@H](C3)C2)on1`, the result in assay [9], in assay [2], in assay [10] and in assay [14] was inactive. The inhibition result in [5] and in assay [6] was “inactive” in each case. Moreover, the values for the inhibition constant Ki in [11], in assay [7] and in assay [8] were more than 1000 nM, 46.9 nM and more than 1000 nM, respectively. The result in [12] was Active.

Take `O=C(CCc1cccnc1)N1C[C@@H]2CNC[C@@H](C2)C1`: the result in assay [1], in assay [2] and in assay [4] was inactive. Besides, in assay [3], the outcome was Active. The inhibition result in [5] and in assay [6] was “inactive” in each case. Besides, the Ki in assay [11] is more than 5000 nM; in [13], more than 5000 nM; in [7] it was 39 nM; in [8], more than 5000 nM.

For `O=C(Cc1ccncc1)N1C[C@@H]2CNC[C@@H](C2)C1`, the outcome in [1], in assay [9], in assay [2], in assay [4], in assay [10] and in [14] was inactive. Also, the outcome in assay [3] and in [12] was Active. In addition, the inhibition result in assay [5] and in assay [6] was “inactive” each time. Also, the Ki in assay [11] is more than 1000 nM; in assay [13], more than 5000 nM; in assay [7], 14.4 nM; in [8] it was more than 1000 nM.

`O=C(Cc1ccc2ccccc2c1)N1C[C@@H]2CNC[C@@H](C2)C1`: the outcome in [1], in assay [2] and in [4] was inactive. The outcome in assay [3] was Active. For the same compound, the inhibition entry in [5] and in assay [6] was “inactive” throughout. Besides, the inhibition constant (Ki) in assay [11] is more than 1000 nM; in assay [13] it was more than 5000 nM; in assay [7] it was 10.2 nM; in [8] it was more than 1000 nM.

Turning to `O=C(C#Cc1ccccc1)N1C[C@@H]2CNC[C@@H](C2)C1`, the result in assay [1], in assay [2] and in assay [4] was inactive. The outcome in assay [3] was Active. The inhibition entry in assay [5] and in assay [6] was “inactive” throughout. Moreover, the Ki in assay [11] was more than 1000 nM; in [13], more than 1000 nM; in assay [7], 10.9 nM; in assay [8], more than 5000 nM.

Turning to `O=C(Cc1ccccc1)N1C[C@@H]2CNC[C@@H](C2)C1`, the result in assay [1], in assay [9], in assay [2], in [4], in assay [10] and in assay [14] was inactive. Besides, the result in assay [3] and in assay [12] was Active. Further, the inhibition entry in assay [5] and in assay [6] was “inactive” in each case. The inhibition constant Ki was 57.6 nM in assay [7] and more than 10000 nM in assay [8].

For `O=C(CCc1ccccc1)N1C[C@@H]2CNC[C@@H](C2)C1`, the outcome in [1], in assay [9], in assay [2], in assay [4], in assay [10] and in [14] was inactive. Moreover, the result in assay [3] and in [12] was Active. The inhibition result in assay [5] and in assay [6] was “inactive” throughout. Besides, the values for the inhibition constant (Ki) in assay [11], in assay [7] and in assay [8] were 396 nM, 52.5 nM and more than 10000 nM, respectively.

Turning to `COc1ccc(/C=C/C(=O)N2C[C@@H]3CNC[C@@H](C3)C2)cc1`, the result in [1], in assay [9], in assay [2], in assay [4], in [10] and in [14] was inactive. Further, the result in assay [3] and in assay [12] was Active. The inhibition entry in [5] and in assay [6] was “inactive” in each case. Also, the Ki in assay [7] is 39.6 nM.

For the compound `O=C(/C=C/c1ccc(F)cc1)N1C[C@@H]2CNC[C@@H](C2)C1`, the outcome in assay [2] and in assay [4] was inactive. Further, in assay [3], the result was Active. Besides, the inhibition entry in assay [5] and in [6] was “inactive” each time. In addition, the Ki in assay [11] is more than 5000 nM; in assay [13] it was more than 10000 nM; in assay [7], 20.7 nM; in [8], more than 5000 nM.

In the case of `O=c1c(-c2ccc3c(c2)OCO3)ccc2n1C[C@@H]1CNC[C@H]2C1`, the inhibition constant (Ki) in [11] was more than 10000 nM; in assay [13], more than 10000 nM; in assay [7] it was 110 nM; in [8] it was more than 10000 nM.

As to `O=c1c(-c2ccccc2)ccc2n1C[C@@H]1CNC[C@H]2C1`, the inhibitory constant (Ki) was more than 10000 nM in assay [11], more than 10000 nM in assay [13], 128 nM in assay [7] and more than 10000 nM in assay [8].

One may read the Ki as a dissociation constant, usually derived from enzyme kinetics or from competition with a known ligand.

Source of the values: ChEMBL document CHEMBL3091445, “The 3,7-diazabicyclo[3.3.1]nonane scaffold for subtype selective nicotinic acetylcholine receptor ligands. Part 2: carboxamide derivatives with different spacer motifs” (Bioorg Med Chem, 2013).
